For 1 protein, kcat results are on record in ChEMBL document CHEMBL4229443, “Activation studies with amines and amino acids of the α-carbonic anhydrase from the pathogenic protozoan Trypanosoma cruzi” (Bioorg Med Chem, 2018).

Compound in this series: N[C@@H](Cc1c[nH]c2ccccc12)C(=O)O
The series is described as follows: Activation of Trypanosoma cruzi CA assessed as Kcat at 10 uM preincubated for 15 mins followed by CO2 addition by stopped-flow assay (reference value: 1.2 10^6/s). An outline of the steps: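 kcat of recombinant TcCA measured with 10 µM activator after 15 min pre-incubation at room temperature. Stopped-flow CO2 hydration in 10 mM Hepes pH 7.5 with 0.1 M Na2SO4 and 0.2 mM phenol red (557 nm), 25 °C. Initial velocities from the first 5–10% of the reaction, uncatalyzed rate subtracted. Mean of at least three determinations.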

B1: Carbonic anhydrase-like protein, putative (Trypanosoma cruzi (strain CL Brener)), Q4CVY4 (protein)
chain: MTCGIRRGEGREGSKMVKAVIFSLLCLHVHALMSPVSAENGYTTAGLPREKPQGPQWGYTNLTAWPKLCQTGKQQSPVSFSELQPNEVVHRKDMGPLVFSRDCKFAAEKTSLKIENEVNTISVRFIPLDDPTNKFPSLCTVRDPTDPDSPEYHLVSMHFHSPAEHVLPCANPDAELHLVFAHTQQSRQPHLMVVVVQLVASDKINSTSVAALKHILLDGSLPPKRAVTTCTLTENMTIAGFLPQSGSYFAYNGSLTTPPCTEGVLFVVLTSPQIISKTALERLVEAFQRARPGNHNGNHRPTQPLNGRVVYHFVDMHHMNYSMCMRDMENHHTNSSQMAGMSGAMQHMNCSMCMRNMENHHKNSSQMEGMSGAMQHMNCSMCMRNMENHHKNSSQMAGMSGAMQHMNCSMCMRNMENHHTNSSQMAGMSGAMQHMNCSMCMRNMENHHKNSSQMAGMSGAMQHMNCSMCMRNMENHHTNSSQMAGMSGAMQHMNCSMCMRNMENHHTNSSQMAGMSGAMQHMNCSMCMRNMENHHKNSSQMEGMSSEEMSMMERSANESSGAQLAGLASEENATNTSSAPANKWPHQFNSRERLFLIAAALVLLLVTFILYRWRNSSARETETESLFRSHEGYGTTNP
With B1, the kcat came out at 7.8 ×10⁶ /s.
